Measured values as given in ChEMBL document CHEMBL3817843, “Understanding Oxadiazolothiazinone Biological Properties: Negative Inotropic Activity versus Cytochrome P450-Mediated Metabolism” (J Med Chem, 2016).
pEC50, pIC50: −log10 of the molar value.

How the values were obtained:
[1] = molecular target: T1, Cytochrome P450 1A2 (Homo sapiens, UniProt P05177); experiment: Inhibition of CYP1A2 in human liver microsomes using phenacetin as substrate after 30 mins by LC-MS analysis
T1 sequence (P05177 whole entry): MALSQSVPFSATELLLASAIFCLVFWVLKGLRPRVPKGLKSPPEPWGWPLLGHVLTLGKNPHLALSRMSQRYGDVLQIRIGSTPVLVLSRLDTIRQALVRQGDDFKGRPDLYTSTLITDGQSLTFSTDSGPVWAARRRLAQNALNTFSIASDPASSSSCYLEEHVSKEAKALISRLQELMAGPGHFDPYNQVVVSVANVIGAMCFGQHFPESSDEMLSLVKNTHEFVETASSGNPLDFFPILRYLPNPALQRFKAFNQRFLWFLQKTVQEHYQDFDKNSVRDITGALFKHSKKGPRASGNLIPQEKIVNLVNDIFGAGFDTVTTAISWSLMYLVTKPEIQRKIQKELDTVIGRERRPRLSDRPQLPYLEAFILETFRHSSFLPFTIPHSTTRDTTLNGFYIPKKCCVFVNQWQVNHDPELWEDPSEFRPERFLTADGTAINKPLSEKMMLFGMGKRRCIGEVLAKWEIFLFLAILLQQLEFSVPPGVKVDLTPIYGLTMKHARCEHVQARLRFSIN

[2] = molecular target: Cytochrome P450 2C9 (Homo sapiens, UniProt P11712); experiment: Inhibition of CYP2C9 in human liver microsomes using tolbutamide as substrate after 20 mins by LC-MS analysis
[3] = molecular target: Cytochrome P450 2D6 (Homo sapiens, UniProt P10635); experiment: Inhibition of CYP2D6 in human liver microsomes using dextromethorphan as substrate after 10 mins by LC-MS analysis
[4] = test system: Liver microsome; experiment: Stability in human liver microsomes at 1 uM after 2 to 60 mins by LC-MS analysis in absence of NADPH
[5] = molecular target: T2, Cytochrome P450 3A4 (Homo sapiens, UniProt P08684); experiment: Inhibition of CYP3A4 in human liver microsomes using testosterone as substrate after 5 mins by LC-MS analysis
[6] = molecular target: T2, Cytochrome P450 3A4; experiment: Inhibition of CYP3A4 in human liver microsomes using midazolam as substrate after 4 mins by LC-MS analysis
[7] = molecular target: Cytochrome P450 2C19 (Homo sapiens, UniProt P33261); experiment: Inhibition of CYP2C19 in human liver microsomes using (S)-mephenytoin as substrate after 40 mins by LC-MS analysis
[8] = test system: Left cardiac atrium; experiment: Negative inotropic activity in potassium depolarized guinea pig left atrium assessed as reduction in developed tension after 30 mins; type: functional; conditions: Cavia porcellus, 0.5 h
Method in brief: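 Guinea pig left atria electrically driven at 1 Hz. EC50 taken from log concentration−response curves by Litchfield and Wilcoxon probit analysis, n = 6−7. Not calculated when the maximum effect was below 50%.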

[9] = test system: Aorta; experiment: Vasorelaxant activity in potassium depolarized guinea pig aorta assessed as inhibition of calcium-induced contraction at 10^-4 M after 30 mins; type: functional, Cavia porcellus; design: scale not given: the % may be the effect or the level left
Method in brief: (§1)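 Guinea pig aortic strips depolarized with K+ (80 mM). Calcium-induced contraction measured; inhibition expressed as percent change from control, n = 3−5.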

[10] = test system: Right cardiac atrium; experiment: Negative chronotropic activity in potassium depolarized guinea pig right atrium assessed as reduction in atrial rate at 50 uM after 30 mins; type: functional, Cavia porcellus; design: scale not given: the % may be the effect or the level left
[11] = test system: Left cardiac atrium; experiment: Negative inotropic activity in potassium depolarized guinea pig left atrium assessed as reduction in developed tension at 50 uM after 30 mins; type: functional, Cavia porcellus; design: scale not given: the % may be the effect or the level left
[12] = test system: Left cardiac atrium; experiment: Negative inotropic activity in potassium depolarized guinea pig left atrium assessed as reduction in developed tension at 10^-5 M after 30 mins; type: functional, Cavia porcellus; design: scale not given: the % may be the effect or the level left
[13] = test system: Left cardiac atrium; experiment: Negative inotropic activity in potassium depolarized guinea pig left atrium assessed as reduction in developed tension at 5 uM after 30 mins; type: functional, Cavia porcellus; design: scale not given: the % may be the effect or the level left
[14] = Relaxant activity in potassium depolarized guinea pig ileum longitudinal smooth muscle assessed as inhibition of calcium-induced contraction after 30 mins; type: functional, tissue-based; conditions: Cavia porcellus, 0.5 h
[15] = test system: Right cardiac atrium; experiment: Negative chronotropic activity in potassium depolarized guinea pig right atrium assessed as reduction in atrial rate at 10^-4 M after 30 mins; type: functional, Cavia porcellus; design: scale not given: the % may be the effect or the level left
[16] = Relaxant activity in potassium depolarized guinea pig ileum longitudinal smooth muscle assessed as inhibition of calcium-induced contraction at 10^-4 M after 30 mins; type: functional, Cavia porcellus; design: scale not given: the % may be the effect or the level left
[17] = in vitro; conditions: human, liver microsomes
[18] = Half life in human liver microsomes assessed as CYP-mediated compound degradation at 1 uM by LC-MS analysis
[19] = test system: Aorta; experiment: Vasorelaxant activity in potassium depolarized guinea pig aorta assessed as inhibition of calcium-induced contraction at 50 uM after 30 mins; type: functional, Cavia porcellus; design: scale not given: the % may be the effect or the level left; method in brief: as §1
[20] = test system: Right cardiac atrium; experiment: Negative chronotropic activity in potassium depolarized guinea pig right atrium assessed as reduction in atrial rate at 10^-5 M after 30 mins; type: functional, Cavia porcellus; design: scale not given: the % may be the effect or the level left
[21] = test system: Left cardiac atrium; experiment: Negative inotropic activity in potassium depolarized guinea pig left atrium assessed as reduction in developed tension at 10^-4 M after 30 mins; type: functional, Cavia porcellus; design: scale not given: the % may be the effect or the level left

Cytochrome P450 2C19, sequence (P33261 whole entry): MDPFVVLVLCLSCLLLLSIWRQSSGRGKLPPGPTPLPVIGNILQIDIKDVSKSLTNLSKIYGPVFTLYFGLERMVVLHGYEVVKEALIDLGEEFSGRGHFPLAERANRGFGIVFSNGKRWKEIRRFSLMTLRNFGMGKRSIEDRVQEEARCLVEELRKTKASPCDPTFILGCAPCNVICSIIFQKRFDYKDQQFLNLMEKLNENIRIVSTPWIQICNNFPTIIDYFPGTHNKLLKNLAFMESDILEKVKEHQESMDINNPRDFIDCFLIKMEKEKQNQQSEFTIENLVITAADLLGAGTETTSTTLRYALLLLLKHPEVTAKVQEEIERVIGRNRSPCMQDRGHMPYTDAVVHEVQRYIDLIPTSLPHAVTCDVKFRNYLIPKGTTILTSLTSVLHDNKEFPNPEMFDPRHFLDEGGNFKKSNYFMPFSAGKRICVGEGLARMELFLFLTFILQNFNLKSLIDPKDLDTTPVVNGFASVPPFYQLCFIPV
Cytochrome P450 2D6, sequence (P10635 whole entry): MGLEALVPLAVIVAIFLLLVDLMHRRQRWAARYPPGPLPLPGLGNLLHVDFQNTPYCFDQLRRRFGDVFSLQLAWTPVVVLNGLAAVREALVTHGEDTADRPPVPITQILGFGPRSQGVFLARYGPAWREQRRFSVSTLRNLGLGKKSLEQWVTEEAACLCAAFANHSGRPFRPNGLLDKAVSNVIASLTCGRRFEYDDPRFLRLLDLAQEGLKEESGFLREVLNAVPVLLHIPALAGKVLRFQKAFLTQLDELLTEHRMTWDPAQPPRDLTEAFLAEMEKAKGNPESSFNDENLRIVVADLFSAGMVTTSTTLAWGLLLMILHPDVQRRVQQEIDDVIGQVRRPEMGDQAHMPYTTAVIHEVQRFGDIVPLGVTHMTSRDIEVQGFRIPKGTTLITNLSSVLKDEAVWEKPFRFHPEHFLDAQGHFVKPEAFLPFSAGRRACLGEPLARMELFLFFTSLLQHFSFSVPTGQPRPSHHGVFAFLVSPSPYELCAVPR
Cytochrome P450 2C9, sequence (P11712 whole entry): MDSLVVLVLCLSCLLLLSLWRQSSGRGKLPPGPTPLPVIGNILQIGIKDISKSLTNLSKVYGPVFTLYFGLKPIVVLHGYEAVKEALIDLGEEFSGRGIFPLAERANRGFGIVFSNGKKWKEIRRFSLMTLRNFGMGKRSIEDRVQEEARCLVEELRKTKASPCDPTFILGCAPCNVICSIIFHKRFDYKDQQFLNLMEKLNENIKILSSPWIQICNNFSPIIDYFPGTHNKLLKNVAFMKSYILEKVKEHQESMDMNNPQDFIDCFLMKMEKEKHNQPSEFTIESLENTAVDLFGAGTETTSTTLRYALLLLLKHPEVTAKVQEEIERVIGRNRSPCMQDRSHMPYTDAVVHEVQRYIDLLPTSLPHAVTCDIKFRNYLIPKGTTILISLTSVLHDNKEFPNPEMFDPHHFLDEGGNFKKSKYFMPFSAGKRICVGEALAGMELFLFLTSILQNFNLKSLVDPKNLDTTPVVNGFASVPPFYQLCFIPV
T2 sequence (P08684 whole entry): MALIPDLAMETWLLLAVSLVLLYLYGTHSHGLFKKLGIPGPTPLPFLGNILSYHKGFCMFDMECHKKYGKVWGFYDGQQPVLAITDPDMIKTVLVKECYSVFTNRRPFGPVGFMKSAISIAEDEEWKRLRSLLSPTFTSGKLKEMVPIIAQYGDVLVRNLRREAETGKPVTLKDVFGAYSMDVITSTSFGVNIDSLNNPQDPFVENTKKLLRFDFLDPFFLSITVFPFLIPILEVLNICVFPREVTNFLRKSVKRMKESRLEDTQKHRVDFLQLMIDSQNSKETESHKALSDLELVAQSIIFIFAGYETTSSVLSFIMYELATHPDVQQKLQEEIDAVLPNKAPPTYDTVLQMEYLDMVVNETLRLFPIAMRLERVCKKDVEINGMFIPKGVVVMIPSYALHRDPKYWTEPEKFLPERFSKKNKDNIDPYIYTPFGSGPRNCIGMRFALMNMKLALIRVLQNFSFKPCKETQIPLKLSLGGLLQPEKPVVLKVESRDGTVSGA

## O=c1onc2n1-c1ccccc1SC2(OCC(F)(F)F)c1ccc(Br)cc1 (stereo not given)
[1]
  pIC50: < 4.70
[2]
  pIC50: < 4.70
[3]
  pIC50: < 4.70
[4]
  Stability: Stable
[5]
  pIC50: < 4.70
[6]
  pIC50: < 4.70
[7]
  pIC50: 4.97

## COc1cccc(C2(OCC3CCCCC3)SC=C(C)n3c2noc3=O)c1 (stereo not given)
[8]
  pEC50: 6.19
[9]
  Activity: 20%
[10]
  Activity: 4%
[11]
  Activity: 83%

## O=c1onc2n1-c1ccccc1SC2(O)c1ccccc1 (stereo not given)
[8]
  pEC50: 5.89
[9]
  Activity: 21%
[10]
  Activity: 10%
[11]
  Activity: 97%

## CCOC1(c2ccccc2)Sc2ccccc2-n2c1noc2=O (stereo not given)
[8]
  pEC50: 6.68
[1]
  pIC50: < 4.70
[2]
  pIC50: 4.72
[3]
  pIC50: < 4.70
[12]
  Activity: 88%
[4]
  Stability: Stable
[5]
  pIC50: < 4.70
[9]
  Activity: 14%
[7]
  pIC50: 5.21
[10]
  Activity: 7%

## CC1=CSC(OCC(F)(F)F)(c2ccccc2)c2noc(=O)n21 (stereo not given)
[8]
  pEC50: 6.85
[1]
  pIC50: < 4.70
[13]
  Activity: 79%
[2]
  pIC50: 4.74
[3]
  pIC50: 4.78
[4]
  Stability: Stable
[5]
  pIC50: < 4.70
[9]
  Activity: 28%
[6]
  pIC50: < 4.70
[7]
  pIC50: 5.62
[14]
  pIC50: 5.01
[15]
  Activity: 6%
[16]
  Activity: 95%

## CC1=CSC(OCC(F)(F)F)(c2ccc(Br)cc2)c2noc(=O)n21 (stereo not given)
[1]
  pIC50: 5.30
[17]
  microsomal CLint at 1 µM: < 7 µL/min/mg
[2]
  pIC50: 5.18
[3]
  pIC50: 5.15
[4]
  Stability: Stable
[5]
  pIC50: < 4.70
[6]
  pIC50: < 4.70
[7]
  pIC50: 6.00
[18]
  half-life at 1 µM: > 4.17 h

## COc1cccc(C2(OCC(F)(F)F)SC=C(C)n3c2noc3=O)c1 (stereo not given)
[8]
  pEC50: 6.49
[12]
  Activity: 72%
[9]
  Activity: 40%
[14]
  pIC50: 4.91
[15]
  Activity: 9%
[16]
  Activity: 95%

## COc1cccc(C2(O)SC=C(C)n3c2noc3=O)c1 (stereo not given)
[19]
  Activity: 10%
[8]
  pEC50: 6.31
[10]
  Activity: 16%
[11]
  Activity: 86%

## COc1ccccc1C1(OCC2CCCCC2)SC=C(C)n2c1noc2=O (stereo not given)
[8]
  pEC50: 6.32
[9]
  Activity: 17%
[10]
  Activity: 22%
[11]
  Activity: 89%

## O=c1onc2n1C=CSC2(O)c1ccccc1 (stereo not given)
[19]
  Activity: 11%
[10]
  Activity: 14%
[11]
  Activity: 74%

## CCOC1(c2ccccc2OC)SC=C(C)n2c1noc2=O (stereo not given)
[8]
  pEC50: 6.85
[13]
  Activity: 85%
[20]
  Activity: 29%
[9]
  Activity: 28%

## COc1ccc(C2(O)SC=C(C)n3c2noc3=O)cc1 (stereo not given)
[19]
  Activity: 18%
[8]
  pEC50: 6.28
[10]
  Activity: 12%
[11]
  Activity: 76%

## CC(C)OC1(c2ccccc2)Sc2ccccc2-n2c1noc2=O (stereo not given)
[8]
  pEC50: 6.39
[9]
  Activity: 7%
[11]
  Activity: 69%
[15]
  Activity: 13%

## COc1ccc(C2(OCC3CCCCC3)SC=C(C)n3c2noc3=O)cc1 (stereo not given)
[8]
  pEC50: 6.18
[9]
  Activity: 21%
[21]
  Activity: 80%
[15]
  Activity: 3%
